Results reported in ChEMBL document CHEMBL4406859, “Antitumor and antiviral activities of 4-substituted 1,2,3-triazolyl-2,3-dibenzyl-L-ascorbic acid derivatives” (Eur J Med Chem, 2019).
The source made the active and inactive calls. No cut-off for these calls is given here.

Assays:
Human alphaherpesvirus 3 [1] = assay: Antiviral activity against thymidine kinase positive Varicella zoster virus infected in human HELF cells assessed as reduction in virus-induced cytopathogenicity incubated for 7 days by Giemsa staining based microscopic analysis; format: functional, organism-based; details: Human alphaherpesvirus 3, HELF, 168 h
Human alphaherpesvirus 1 [2] = assay: Antiviral activity against Herpes simplex virus 1 KOS infected in human HELF cells assessed as reduction in virus-induced cytopathogenicity incubated for 7 days by microscopic analysis; format: functional, organism-based; details: strain KOS
Influenza A virus [3] = assay: Antiviral activity against Influenza A virus (A/Ned/378/05(H1N1)) infected in dog MDCK cells assessed as reduction in virus-induced cytopathogenicity incubated for 7 days by microscopic analysis; format: functional, organism-based
Coxsackievirus B4 = assay: Antiviral activity against Human coxsackievirus B4 infected in vero cells assessed as reduction in virus-induced cytopathogenicity incubated for 7 days by microscopic analysis; format: functional, organism-based
[4] = Cytotoxicity against human HELF cells assessed as reduction in cell viability incubated for 3 days by coulter counter method; format: cell-based; details: 72 h
Method in brief: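 HEL cells seeded at 5 x 10^3/well and allowed to proliferate 24 h, then exposed to graded compound concentrations for 3 days at 37 °C. Cell number counted with a Coulter counter.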

[5] = Cytotoxicity against human HELF cells assessed as minimum cytotoxic concentration by observing alteration in cell morphology incubated for 3 days by microscopic analysis; format: cell-based; details: HELF cells
Method in brief: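 Read-out is the minimum cytotoxic concentration (MCC): the lowest compound concentration giving a microscopically detectable change in cell morphology. Measured on confluent human embryonic lung (HEL) fibroblast cultures exposed to a range of compound concentrations.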

HeLa = assay: Antiproliferative activity against human HeLa cells assessed as reduction in cell viability incubated for 72 hrs by MTT assay; format: functional, cell-based
Method in brief: (§1)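 Cells (ATCC) grown in DMEM with 10 FBS, penicillin/streptomycin, 2 mM glutamine, 37 °C, 5 CO2. 5000 cells/well seeded; after 24 h, freshly prepared dilutions at five concentrations (0.01–100 μM) added for 72 h. MTT read-out; absorbance converted to percentage growth by NIH formulas. Two experiments in quadruplicate; IC50 by linear regression.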

SW-620 = assay: Antiproliferative activity against human SW620 cells assessed as reduction in cell viability incubated for 72 hrs by MTT assay; format: functional, cell-based; details: SW-620, 72 h; method in brief: as §1
HepG2 = assay: Antiproliferative activity against human HepG2 cells assessed as reduction in cell viability incubated for 72 hrs by MTT assay; format: functional, cell-based; details: HepG2, 72 h; method in brief: as §1
Human alphaherpesvirus 2 = assay: Antiviral activity against Herpes simplex virus 2 G infected in human HELF cells assessed as reduction in virus-induced cytopathogenicity incubated for 7 days by microscopic analysis; format: functional, organism-based
Influenza B virus [6] = assay: Antiviral activity against Influenza B virus (B/Ned/537/05) infected in dog MDCK cells assessed as reduction in virus-induced cytopathogenicity incubated for 7 days by MTS assay; format: functional, organism-based
Cytomegalovirus [7] = assay: Antiviral activity against Cytomegalovirus AD169 infected in human HELF cells assessed as reduction in virus-induced cytopathogenicity incubated for 7 days by Giemsa staining based microscopic analysis; format: functional, organism-based; details: Human betaherpesvirus 5, AD169, HELF, 168 h
Method in brief: (§2)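 Confluent HEL fibroblasts infected with CMV (Davis or AD-169) at 100 PFU/well for 2 h. Residual virus removed, then medium with graded compound concentrations added (duplicate). Incubated 7 days at 37 °C. Cytopathogenicity scored microscopically after ethanol fixation and Giemsa staining. EC50 read from plots of % cytopathogenicity versus concentration.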

Human alphaherpesvirus 1 [8] = assay: Antiviral activity against Herpes simplex virus 1 TK-KOS-ACV infected in human HELF cells assessed as reduction in virus-induced cytopathogenicity incubated for 7 days by microscopic analysis; format: functional, organism-based
Human coronavirus 229E = assay: Antiviral activity against Human coronavirus 229E infected in human HELF cells assessed as reduction in virus-induced cytopathogenicity incubated for 7 days by microscopic analysis; format: functional, organism-based
A549 = assay: Antiproliferative activity against human A549 cells assessed as reduction in cell viability incubated for 72 hrs by MTT assay; format: functional, cell-based; details: A549, 72 h; method in brief: as §1
Reovirus sp. = assay: Antiviral activity against Reovirus infected in vero cells assessed as reduction in virus-induced cytopathogenicity incubated for 7 days by microscopic analysis; format: functional, organism-based
Influenza A virus H3N2 [9] = assay: Antiviral activity against Influenza A virus (A/HK/7/87(H3N2)) infected in dog MDCK cells assessed as reduction in virus-induced cytopathogenicity incubated for 7 days by microscopic analysis; format: functional, organism-based; details: A/Hong Kong/7/1987(H3N2)
Human alphaherpesvirus 3 [10] = assay: Antiviral activity against thymidine kinase deficient Varicella zoster virus infected in human HELF cells assessed as reduction in virus-induced cytopathogenicity incubated for 7 days by Giemsa staining based microscopic analysis; format: functional, organism-based; details: Human alphaherpesvirus 3, HELF, 168 h
Influenza A virus H3N2 [11] = assay: Antiviral activity against Influenza A virus (A/HK/7/87(H3N2)) infected in dog MDCK cells assessed as reduction in virus-induced cytopathogenicity incubated for 7 days by MTS assay; format: functional, organism-based; details: A/Hong Kong/7/1987(H3N2)
Influenza B virus [12] = assay: Antiviral activity against Influenza B virus (B/Ned/537/05) infected in dog MDCK cells assessed as reduction in virus-induced cytopathogenicity incubated for 7 days by microscopic analysis; format: functional, organism-based
Influenza A virus [13] = assay: Antiviral activity against Influenza A virus (A/Ned/378/05(H1N1)) infected in dog MDCK cells assessed as reduction in virus-induced cytopathogenicity incubated for 7 days by MTS assay; format: functional, organism-based
Human adenovirus 2 = assay: Antiviral activity against Human adenovirus 2 infected in human HELF cells assessed as reduction in virus-induced cytopathogenicity incubated for 7 days by microscopic analysis; format: functional, organism-based
Sindbis virus = assay: Antiviral activity against Sindbis virus infected in vero cells assessed as reduction in virus-induced cytopathogenicity incubated for 7 days by microscopic analysis; format: functional, organism-based
MCF7 = assay: Antiproliferative activity against human MCF7 cells assessed as reduction in cell viability incubated for 72 hrs by MTT assay; format: functional, cell-based; details: MCF7, 72 h; method in brief: as §1
HCT-116 = assay: Antiproliferative activity against human HCT116cells assessed as reduction in cell viability incubated for 72 hrs by MTT assay; format: functional, cell-based; details: HCT-116, 72 h; method in brief: as §1
CFPAC-1 = assay: Antiproliferative activity against human CFPAC-1 cells assessed as reduction in cell viability incubated for 72 hrs by MTT assay; format: functional, cell-based; method in brief: as §1
Cytomegalovirus [14] = assay: Antiviral activity against Cytomegalovirus Davis infected in human HELF cells assessed as reduction in virus-induced cytopathogenicity incubated for 7 days by Giemsa staining based microscopic analysis; format: functional, organism-based; details: Human betaherpesvirus 5, Davis, 168 h; method in brief: as §2
HFF = assay: Cytotoxicity against human HFF cells assessed as reduction in cell viability incubated for 72 hrs by MTT assay; format: cell-based; method in brief: as §1
MDCK = assay: Cytotoxicity against dog MDCK cells assessed as reduction in cell viability incubated for 3 days by coulter counter method; format: cell-based, Canis lupus familiaris; details: mdck, 72 h
[15] = Cytotoxicity against dog MDCK cells assessed as minimum cytotoxic concentration by observing alteration in cell morphology incubated for 3 days by microscopic analysis; format: cell-based, Canis lupus familiaris
[16] = Homo sapiens, CFPAC-1, 72 h, read-out: IC50

O=C1O/C(=C\Cn2cc(-c3cc(F)cc(F)c3)nn2)C(OCc2ccccc2)=C1OCc1ccccc1
EC50 (Human alphaherpesvirus 3 [1]): 14.6 µM
Activity (Human alphaherpesvirus 1 [2]): inactive
Activity (Influenza A virus [3]): inactive
Activity (Coxsackievirus B4): inactive
CC50 [4]: > 100 µM
MCC at 72 h [5]: 100 µM
IC50 (HeLa): 17.7 µM
IC50 (SW-620): > 100 µM
IC50 (HepG2): > 100 µM
Activity (Human alphaherpesvirus 2): inactive
Activity (Influenza B virus [6]): inactive
EC50 (Cytomegalovirus [7]): 9.36 µM
Activity (Human alphaherpesvirus 1 [8]): inactive
Activity (Human coronavirus 229E): inactive
IC50 (A549): > 100 µM
Activity (Reovirus sp.): inactive
Activity (Influenza A virus H3N2 [9]): inactive
EC50 (Human alphaherpesvirus 3 [10]): > 100 µM
Activity (Influenza A virus H3N2 [11]): inactive
Activity (Influenza B virus [12]): inactive
Activity (Influenza A virus [13]): inactive
Activity (Human adenovirus 2): inactive
Activity (Sindbis virus): inactive
IC50 (MCF7): > 100 µM
IC50 (HCT-116): > 100 µM
IC50 (CFPAC-1; cfpac-1): Not Active
EC50 (Cytomegalovirus [14]): 8.94 µM
IC50 (HFF): > 100 µM

Cc1ccc(-c2cn(C/C=C3\OC(=O)C(OCc4ccccc4)=C3OCc3ccccc3)nn2)cc1
EC50 (Human alphaherpesvirus 3 [1]): > 4 µM
Activity (Human alphaherpesvirus 1 [2]): inactive
Activity (Influenza A virus [3]): inactive
Activity (Coxsackievirus B4): inactive
CC50 [4]: > 100 µM
MCC at 72 h [5]: 20 µM
IC50 (HeLa): 7.48 µM
IC50 (SW-620): > 100 µM
IC50 (HepG2): > 100 µM
Activity (Human alphaherpesvirus 2): inactive
Activity (Influenza B virus [6]): inactive
EC50 (Cytomegalovirus [7]): 8.94 µM
Activity (Human alphaherpesvirus 1 [8]): inactive
Activity (Human coronavirus 229E): inactive
IC50 (A549): > 100 µM
Activity (Reovirus sp.): inactive
Activity (Influenza A virus H3N2 [9]): inactive
EC50 (Human alphaherpesvirus 3 [10]): 27.6 µM
Activity (Influenza A virus H3N2 [11]): inactive
Activity (Influenza B virus [12]): inactive
Activity (Influenza A virus [13]): inactive
Activity (Human adenovirus 2): inactive
Activity (Sindbis virus): inactive
IC50 (MCF7): > 100 µM
IC50 (HCT-116): > 100 µM
IC50 (CFPAC-1; [16]): > 100 µM
EC50 (Cytomegalovirus [14]): 5.66 µM
IC50 (HFF): > 100 µM

NC12CC3CC(CC(C3)C1)C2 [AMANTADINE]
EC50 (Influenza A virus [3]; Influenza A virus, A/Ned/378/05(H1N1), MDCK, 168 h): 20 µM
CC50 (MDCK): > 100 µM
EC50 (Influenza B virus [6]; 168 h): > 100 µM
EC50 (Influenza A virus H3N2 [9]; 168 h): 0.2 µM
MCC at 72 h [15]: > 100 µM
EC50 (Influenza A virus H3N2 [11]; 168 h): 0.03 µM
EC50 (Influenza B virus [12]; 168 h): > 100 µM
EC50 (Influenza A virus [13]): 22.6 µM

CC(C)(C)c1cn(C/C=C2\OC(=O)C(OCc3ccccc3)=C2OCc2ccccc2)nn1
EC50 (Human alphaherpesvirus 3 [1]): 11.7 µM
Activity (Human alphaherpesvirus 1 [2]): inactive
Activity (Influenza A virus [3]): inactive
Activity (Coxsackievirus B4): inactive
CC50 [4]: 55.5 µM
MCC at 72 h [5]: 100 µM
IC50 (HeLa): > 100 µM
IC50 (SW-620): 20.7 µM
IC50 (HepG2): 62.2 µM
Activity (Human alphaherpesvirus 2): inactive
Activity (Influenza B virus [6]): inactive
EC50 (Cytomegalovirus [7]): 8.94 µM
Activity (Human alphaherpesvirus 1 [8]): inactive
Activity (Human coronavirus 229E): inactive
IC50 (A549): 5.25 µM
Activity (Reovirus sp.): inactive
Activity (Influenza A virus H3N2 [9]): inactive
EC50 (Human alphaherpesvirus 3 [10]): 10 µM
Activity (Influenza A virus H3N2 [11]): inactive
Activity (Influenza B virus [12]): inactive
Activity (Influenza A virus [13]): inactive
Activity (Human adenovirus 2): inactive
Activity (Sindbis virus): inactive
IC50 (MCF7): 4.93 µM
IC50 (HCT-116): 47.3 µM
IC50 (CFPAC-1; [16]): > 100 µM
EC50 (Cytomegalovirus [14]): 5.2 µM
IC50 (HFF): 49.9 µM

COc1ccccc1-c1cn(C/C=C2\OC(=O)C(OCc3ccccc3)=C2OCc2ccccc2)nn1
EC50 (Human alphaherpesvirus 3 [1]): > 100 µM
Activity (Human alphaherpesvirus 1 [2]): inactive
Activity (Influenza A virus [3]): inactive
Activity (Coxsackievirus B4): inactive
CC50 [4]: 4.29 µM
MCC at 72 h [5]: 100 µM
IC50 (HeLa): > 100 µM
IC50 (SW-620): > 100 µM
IC50 (HepG2): > 100 µM
Activity (Human alphaherpesvirus 2): inactive
Activity (Influenza B virus [6]): inactive
EC50 (Cytomegalovirus [7]): > 100 µM
Activity (Human alphaherpesvirus 1 [8]): inactive
Activity (Human coronavirus 229E): inactive
IC50 (A549): > 100 µM
Activity (Reovirus sp.): inactive
Activity (Influenza A virus H3N2 [9]): inactive
EC50 (Human alphaherpesvirus 3 [10]): > 20 µM
Activity (Influenza A virus H3N2 [11]): inactive
Activity (Influenza B virus [12]): inactive
Activity (Influenza A virus [13]): inactive
Activity (Human adenovirus 2): inactive
Activity (Sindbis virus): inactive
IC50 (MCF7): > 100 µM
IC50 (HCT-116): > 100 µM
IC50 (CFPAC-1; [16]): > 100 µM
EC50 (Cytomegalovirus [14]): 10.8 µM
IC50 (HFF): > 100 µM
